Laboratory results published in ChEMBL document CHEMBL1145067, “3'-C-branched-chain-substituted nucleosides and nucleotides as potent inhibitors of Mycobacterium tuberculosis thymidine monophosphate kinase” (J Med Chem, 2003).

Columns and labels:
Thymidylate kinase = target: T1, Thymidylate kinase (Mycobacterium tuberculosis, UniProt P9WKE1); assay: In Vitro inhibition of Thymidine […] Kinase of Mycobacterium tuberculosis (TMPKm)
T1 sequence (P9WKE1 whole entry): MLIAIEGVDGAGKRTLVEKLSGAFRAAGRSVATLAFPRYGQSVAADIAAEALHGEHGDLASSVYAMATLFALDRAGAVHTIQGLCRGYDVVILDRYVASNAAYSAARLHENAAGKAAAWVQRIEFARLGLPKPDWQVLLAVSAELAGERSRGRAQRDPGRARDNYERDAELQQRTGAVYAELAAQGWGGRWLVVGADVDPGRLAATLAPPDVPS
In short: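 Recombinant TMPKmt or human TMPKh overexpressed in E. coli. ATP was fixed at 0.5 mM and dTMP at 0.05 mM; analogues were varied over 0.01–4 mM.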

[1] = ratio of Ki (Ki TMPKh / KiTMPKmt) was determined
[2] = target: Thymidylate kinase (Homo sapiens) (UniProt P23919); assay: In Vitro inhibition of […] (TMPKh); No inhibition at 4000 uM
[3] = ratio of Ki (Km TMPKh / Ki TMPKmt) was determined
[4] = ratio of Km (Km TMPKh / Km TMPKmt) was determined

Chain of Thymidylate kinase (Homo sapiens) (P23919 whole entry, looked up): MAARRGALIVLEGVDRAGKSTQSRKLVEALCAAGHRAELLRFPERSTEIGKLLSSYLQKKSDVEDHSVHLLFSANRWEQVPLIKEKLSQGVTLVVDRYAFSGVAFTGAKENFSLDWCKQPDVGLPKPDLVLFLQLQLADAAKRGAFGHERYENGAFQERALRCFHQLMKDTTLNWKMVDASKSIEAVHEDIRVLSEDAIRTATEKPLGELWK

Structure (SMILES)	Ki (Thymidylate kinase) [µM]	SI [1]	other results
Cc1cn([C@@H]2O[C@H](COP(=O)(O)O)[C@@H](CN=[N+]=[N-])[C@H]2O)c(=O)[nH]c1=O	116		
Cc1cn([C@H]2C[C@H](CO)[C@@H](COP(=O)(O)O)O2)c(=O)[nH]c1=O	29	1.5	
Cc1cn([C@H]2C[C@H](CN)[C@@H](CO)O2)c(=O)[nH]c1=O	57	3.9	
Cc1cn([C@H]2C[C@H](CN)[C@@H](COP(=O)(O)O)O2)c(=O)[nH]c1=O	10.5	0.4	
Cc1cn([C@@H]2O[C@H](CO)[C@@H](CN=[N+]=[N-])[C@H]2O)c(=O)[nH]c1=O	770		NI [2]: No inhibition at 4000 uM
Cc1cn([C@@H]2O[C@H](COP(=O)(O)O)[C@@H](CN)[C@H]2O)c(=O)[nH]c1=O	315	0.9	
Cc1cn([C@H]2C[C@H](N=[N+]=[N-])[C@@H](CO)O2)c(=O)[nH]c1=O [ZIDOVUDINE]	28		
Cc1cn([C@H]2C[C@H](N=[N+]=[N-])[C@@H](COP(=O)(O)O)O2)c(=O)[nH]c1=O			SI [3]: 1.2
Cc1cn([C@H]2C[C@H](CF)[C@@H](CO)O2)c(=O)[nH]c1=O	45	21.6	
Cc1cn([C@H]2C[C@H](CO)[C@@H](CO)O2)c(=O)[nH]c1=O	41	10	
Cc1cn([C@@H]2O[C@H](CO)[C@@H](CN)[C@H]2O)c(=O)[nH]c1=O	393	0.3	
Cc1cn([C@H]2C[C@H](O)[C@@H](COP(=O)(O)O)O2)c(=O)[nH]c1=O			SI [4]: 1.1
Cc1cn([C@H]2C[C@H](CN=[N+]=[N-])[C@@H](CO)O2)c(=O)[nH]c1=O	40	26	
Cc1cn([C@H]2C[C@H](CCO)[C@@H](CO)O2)c(=O)[nH]c1=O	156		
Cc1cn([C@H]2C[C@H](CN=[N+]=[N-])[C@@H](COP(=O)(O)O)O2)c(=O)[nH]c1=O	12	2.7	
Cc1cn([C@H]2C[C@H](CF)[C@@H](COP(=O)(O)O)O2)c(=O)[nH]c1=O	15	2.7	
